Source: article PMC10692477 (Acta Pharmaceutica Sinica. B, 2023)

Tests used:
AXL signaling pathway [1] = assay: GAS6-stimulated AXL signaling in NCI-H1299 cells, Western blot; format: cell-based; conditions: NCI-H1299, 1 h treatment, GAS6 500 ng/mL 15 min
In short: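 NCI-H1299 cells in exponential growth were serum-deprived for 24 h, then given the test compound for 1 h and stimulated with GAS6 500 ng/mL for 15 min. Lysis was in 1× SDS sample buffer, followed by 10% SDS-PAGE and nitrocellulose transfer.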

[2] = tested on: BaF3/TEL-AXL mouse xenograft; assay: BaF3/TEL-AXL cell-derived mouse xenograft model
AXL phosphorylation = assay: Intratumoral AXL phosphorylation, immunoblotting of tumor tissues; format: in vivo, nude mice; conditions: tumor tissues 1 h after last dosage; 4 and 20 mg/kg groups
c-Met kinase = c-Met kinase (Homo sapiens, UniProt P08581); assay: c-Met kinase inhibition, ELISA; format: biochemical
In short: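 c-Met inhibition was measured by an ELISA-based kinase assay following a previously reported method. IC50 values were calculated from inhibition curves with a modified 4-parameter logistic model, from at least two separate experiments.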

AXL kinase = biological target: T1, AXL kinase (Homo sapiens, UniProt P30530); assay: AXL kinase inhibition, ELISA; format: biochemical; conditions: IC50 AXL kinase, ELISA; mean ± SD of two independent experiments
T1 sequence (P30530 26-894): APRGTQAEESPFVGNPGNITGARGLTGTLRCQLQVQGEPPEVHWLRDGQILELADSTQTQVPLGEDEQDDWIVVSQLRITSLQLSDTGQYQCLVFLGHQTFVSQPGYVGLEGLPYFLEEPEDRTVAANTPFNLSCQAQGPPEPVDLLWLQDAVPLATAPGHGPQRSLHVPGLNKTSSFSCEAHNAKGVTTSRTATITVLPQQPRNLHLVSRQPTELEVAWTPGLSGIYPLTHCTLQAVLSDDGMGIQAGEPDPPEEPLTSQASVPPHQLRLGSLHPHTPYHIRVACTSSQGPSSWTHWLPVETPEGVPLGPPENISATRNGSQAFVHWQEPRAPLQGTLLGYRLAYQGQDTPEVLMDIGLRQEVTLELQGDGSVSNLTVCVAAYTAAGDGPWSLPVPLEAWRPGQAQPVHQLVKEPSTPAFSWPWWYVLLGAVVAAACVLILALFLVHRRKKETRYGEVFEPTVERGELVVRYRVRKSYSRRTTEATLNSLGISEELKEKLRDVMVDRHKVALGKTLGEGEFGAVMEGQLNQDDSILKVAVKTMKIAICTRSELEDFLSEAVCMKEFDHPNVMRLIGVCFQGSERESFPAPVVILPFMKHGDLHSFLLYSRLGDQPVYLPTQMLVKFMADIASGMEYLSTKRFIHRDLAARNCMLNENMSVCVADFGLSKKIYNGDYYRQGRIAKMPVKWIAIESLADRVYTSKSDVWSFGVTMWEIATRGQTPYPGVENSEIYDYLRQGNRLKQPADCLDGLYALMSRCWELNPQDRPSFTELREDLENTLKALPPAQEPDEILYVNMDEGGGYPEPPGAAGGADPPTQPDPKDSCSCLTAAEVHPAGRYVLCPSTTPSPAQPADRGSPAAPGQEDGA

SNU449 cells [3] = assay: GAS6-stimulated SNU449 cell invasion; format: cell-based; conditions: 20 nmol/L, GAS6 500 ng/mL, 24 h
In short: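 SNU449 cells were seeded in top chambers with matrigel-coated membrane inserts. The lower chamber held serum-free medium with GAS6 500 ng/mL, and the test compound was added to both sides. After 24 h, non-invading cells were removed. Invaded cells were fixed in 90% ethanol for 1 h, stained with 0.1% crystal violet for 15 min at room temperature, and imaged.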

BaF3/TEL-AXL cells = assay: BaF3/TEL-AXL cell viability; format: cell-based; conditions: 48 h, read-out: IC50 Cell viability
AXL signaling pathway [4] = assay: AXL signaling in BaF3/TEL-AXL cells, Western blot; format: cell-based; conditions: 1 h
In short: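 BaF3/TEL-AXL cells in exponential growth were exposed to the test compound at the indicated concentrations for 1 h. Cells were lysed in 1× SDS sample buffer, run on 10% SDS-PAGE and transferred to nitrocellulose.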

SNU449 cells [5] = assay: SNU449 cell viability under GAS6; format: cell-based; conditions: same conditions as cell motility; GAS6 500 ng/mL, 24 h
In short: (§1)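 NCI-H1299 or SNU449 cells were seeded at low density in growth medium and incubated overnight. They were then stimulated with GAS6 500 ng/mL and treated with graded concentrations of the test compound for 24 h. Viability was read by CCK-8.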

NCI-H1299 cells [6] = assay: NCI-H1299 cell viability under GAS6; format: cell-based; conditions: same conditions as cell motility; GAS6 500 ng/mL, 24 h
In short: as §1

[7] = Pharmacokinetics in ICR mice; format: in vivo; conditions: mouse, serum
other 55 tested kinases = assay: Kinase selectivity panel of 62 kinases; format: biochemical, human; conditions: 100 nmol/L
EBC-1 cells = assay: EBC-1 cell viability; format: cell-based; conditions: Homo sapiens, EBC-1, 72 h, read-out: IC50 viability of EBC-1 cells
In short: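 EBC-1 cells were seeded at low density in growth medium and incubated overnight. They were then treated with graded concentrations of the test compound for 72 h. Viability was read by CCK-8, and IC50 was obtained by four-parameter concentration–response curve fitting.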

NCI-H1299 cells [8] = assay: NCI-H1299 cell wound healing assay; format: cell-based; conditions: NCI-H1299, GAS6 500 ng/mL, 24 h
In short: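 NCI-H1299 monolayers were scratched, then given GAS6 500 ng/mL alone or with graded concentrations of the test compound for 24 h. Wound closure was imaged at 0 and 24 h, in triplicate.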

E-cadherin expression = E-cadherin expression in GAS6-stimulated NCI-H1299 cells, immunoblotting; format: cell-based; conditions: NCI-H1299, GAS6 500 ng/mL, 48 h
NCI-H1299 cells [9] = assay: GAS6-stimulated NCI-H1299 cell migration; format: cell-based; conditions: 20 nmol/L, GAS6 500 ng/mL, 24 h
In short: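 NCI-H1299 cells (1.5 × 10^5 per well) in serum-free medium were placed in Transwell inserts with 8 μm pores. The lower chamber held serum-free medium with GAS6 500 ng/mL, and the test compound was added to both sides of the membrane. After 24 h, non-migrated cells were swabbed off. Migrated cells were fixed in 90% ethanol for 1 h, stained with 0.1% crystal violet for 15 min at room temperature, and imaged by microscopy.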

Chain of c-Met kinase (P08581 25-1390): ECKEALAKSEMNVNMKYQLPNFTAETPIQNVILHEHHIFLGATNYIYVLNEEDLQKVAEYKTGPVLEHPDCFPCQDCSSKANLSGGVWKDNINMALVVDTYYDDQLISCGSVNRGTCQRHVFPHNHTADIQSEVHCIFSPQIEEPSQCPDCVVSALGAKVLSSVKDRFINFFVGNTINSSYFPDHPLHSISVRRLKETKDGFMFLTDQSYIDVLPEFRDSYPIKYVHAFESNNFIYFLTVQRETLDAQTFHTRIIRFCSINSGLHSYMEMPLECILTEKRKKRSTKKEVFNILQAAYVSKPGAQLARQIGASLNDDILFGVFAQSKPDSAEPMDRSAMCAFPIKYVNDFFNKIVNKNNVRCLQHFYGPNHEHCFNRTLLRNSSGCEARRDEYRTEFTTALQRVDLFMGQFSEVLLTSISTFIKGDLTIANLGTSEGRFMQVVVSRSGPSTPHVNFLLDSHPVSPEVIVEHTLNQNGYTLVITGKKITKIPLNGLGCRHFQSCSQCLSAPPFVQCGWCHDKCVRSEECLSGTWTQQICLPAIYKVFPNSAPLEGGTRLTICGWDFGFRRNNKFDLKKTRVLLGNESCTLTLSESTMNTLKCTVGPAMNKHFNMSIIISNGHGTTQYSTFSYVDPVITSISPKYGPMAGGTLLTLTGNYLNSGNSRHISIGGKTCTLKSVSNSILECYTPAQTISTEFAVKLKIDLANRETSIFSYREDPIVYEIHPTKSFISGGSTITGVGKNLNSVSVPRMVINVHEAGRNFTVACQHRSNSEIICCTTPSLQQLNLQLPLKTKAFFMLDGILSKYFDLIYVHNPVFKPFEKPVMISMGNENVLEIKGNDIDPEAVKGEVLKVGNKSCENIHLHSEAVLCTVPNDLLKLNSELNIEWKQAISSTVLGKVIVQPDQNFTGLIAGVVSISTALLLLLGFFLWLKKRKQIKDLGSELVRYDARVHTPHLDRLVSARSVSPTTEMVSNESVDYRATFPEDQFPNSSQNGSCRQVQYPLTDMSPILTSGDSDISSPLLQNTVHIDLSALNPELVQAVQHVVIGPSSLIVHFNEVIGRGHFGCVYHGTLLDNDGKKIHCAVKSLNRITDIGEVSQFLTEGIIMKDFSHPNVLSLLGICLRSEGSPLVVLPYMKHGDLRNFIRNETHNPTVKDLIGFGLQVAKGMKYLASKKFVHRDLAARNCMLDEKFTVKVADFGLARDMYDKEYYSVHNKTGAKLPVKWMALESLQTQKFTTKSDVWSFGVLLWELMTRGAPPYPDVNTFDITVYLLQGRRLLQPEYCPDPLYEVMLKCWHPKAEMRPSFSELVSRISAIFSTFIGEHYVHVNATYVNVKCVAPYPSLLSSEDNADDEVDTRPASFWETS

COc1cc2nccc(Oc3ccc(NC(=O)c4c5n(n(-c6ccc(F)cc6)c4=O)CCCC5)cc3)c2cc1OC [Compound 59]
p-AKT level (AXL signaling pathway [1]): significantly inhibited
p-ERK (AXL signaling pathway [1]): marginally inhibited
p-STAT3 level (AXL signaling pathway [1]): significantly inhibited
phosphorylation of AXL induced by GAS6 (AXL signaling pathway [1]): significantly inhibited
TGI ([2]; 20 mg/kg po qd, 7 consecutive days): 89.4%
body weight of tumor-bearing mice during the treatment ([2]; 4 and 20 mg/kg po qd): no significant body weight loss
intratumoral AXL phosphorylation (p-AXL) (AXL phosphorylation): robust inhibitions
IC50 (c-Met kinase): 17.3 nM
IC50 (AXL kinase): 3.5 ± 0.8 nM
SNU449 cell invasion (SNU449 cells [3]): significant inhibition
IC50 (BaF3/TEL-AXL cells): 1.5 ± 0.4 nM
p-ERK (AXL signaling pathway [4]): a bit weaker inhibtion
phosphorylation of AKT (AXL signaling pathway [4]): dose-dependently inhibited
phosphorylation of AXL (AXL signaling pathway [4]): dose-dependently inhibited
phosphorylation of STAT3 (AXL signaling pathway [4]): dose-dependently inhibited
cell viability of SNU449 cells (SNU449 cells [5]): no significant inhibitory effects
cell viability of NCI-H1299 cells (NCI-H1299 cells [6]): no significant inhibitory effects
AUC(0-inf) ([7]; iv, 5 mg/kg): 21600 ng·h/mL
AUC(0-t) ([7]; iv, 5 mg/kg): 20500 ng·h/mL
clearance ([7]; iv, 5 mg/kg): 3.86 mL/min/kg
half-life ([7]; iv, 5 mg/kg): 100 min
AUC(0-inf) ([7]; po, 10 mg/kg): 14900 ng·h/mL
AUC(0-t) ([7]; po, 10 mg/kg): 14800 ng·h/mL
Cmax ([7]; po, 10 mg/kg): 2300 ng/mL
Tmax ([7]; po, 10 mg/kg): 1 h
bioavailability ([7]; po, 10 mg/kg): 36.1%
half-life ([7]; po, 10 mg/kg): 176 min
Inhibition rate, other 55 tested kinases (other 55 tested kinases): less than 50%
IC50 (EBC-1 cells): 535 nM
GAS6-accelerated wound healing (NCI-H1299 cells [8]): obviously inhibited
GAS6-induced downregulation of E-cadherin expression (E-cadherin expression): significantly reversed
NCI-H1299 cell migration (NCI-H1299 cells [9]): significant reduction
